“And” between values parts separate entries of the source, which are not always exact repeats. Equal values may be shown once.

As usually defined, the Ki is the equilibrium dissociation constant of an inhibitor or competing ligand from its target. Read a low Ki as tighter binding.

For one assay, the target named is Acetylcholinesterase (Homo sapiens, UniProt P22303). Nature of the assay: Inhibition of 1 mM acetylthiocholine (AcTCh) binding to human Acetylcholinesterase. The method, boiled down:
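Human acetylcholinesterase from a commercial supplier, assayed with 1 mM acetylthiocholine as substrate.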

In a further assay the target is T1, Liver carboxylesterase 1 (Homo sapiens, UniProt P23141).
T1 sequence (P23141 whole entry): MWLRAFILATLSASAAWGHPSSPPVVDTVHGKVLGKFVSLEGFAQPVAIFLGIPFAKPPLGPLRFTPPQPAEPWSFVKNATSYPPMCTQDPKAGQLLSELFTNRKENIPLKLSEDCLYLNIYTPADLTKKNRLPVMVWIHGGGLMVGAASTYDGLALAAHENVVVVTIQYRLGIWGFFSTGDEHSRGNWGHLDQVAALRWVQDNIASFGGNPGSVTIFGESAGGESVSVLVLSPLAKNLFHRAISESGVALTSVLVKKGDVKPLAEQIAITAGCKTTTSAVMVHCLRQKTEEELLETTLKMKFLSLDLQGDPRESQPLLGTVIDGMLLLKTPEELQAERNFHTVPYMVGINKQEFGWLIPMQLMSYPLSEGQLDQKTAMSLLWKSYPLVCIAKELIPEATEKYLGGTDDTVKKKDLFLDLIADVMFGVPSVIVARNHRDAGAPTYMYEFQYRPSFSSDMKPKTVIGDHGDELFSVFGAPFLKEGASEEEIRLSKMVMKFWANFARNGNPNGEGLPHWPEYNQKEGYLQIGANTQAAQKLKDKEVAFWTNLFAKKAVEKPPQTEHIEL
Nature of the assay: Inhibition constant against human liver carboxylesterase (hCE1) expressed in Sf21 cells using 3 mM o-NPA. In kind it is cell-based, Oryctolagus cuniculus.

Another assay deals with T2, Cocaine esterase (Homo sapiens, UniProt O00748).
T2 sequence (O00748 whole entry): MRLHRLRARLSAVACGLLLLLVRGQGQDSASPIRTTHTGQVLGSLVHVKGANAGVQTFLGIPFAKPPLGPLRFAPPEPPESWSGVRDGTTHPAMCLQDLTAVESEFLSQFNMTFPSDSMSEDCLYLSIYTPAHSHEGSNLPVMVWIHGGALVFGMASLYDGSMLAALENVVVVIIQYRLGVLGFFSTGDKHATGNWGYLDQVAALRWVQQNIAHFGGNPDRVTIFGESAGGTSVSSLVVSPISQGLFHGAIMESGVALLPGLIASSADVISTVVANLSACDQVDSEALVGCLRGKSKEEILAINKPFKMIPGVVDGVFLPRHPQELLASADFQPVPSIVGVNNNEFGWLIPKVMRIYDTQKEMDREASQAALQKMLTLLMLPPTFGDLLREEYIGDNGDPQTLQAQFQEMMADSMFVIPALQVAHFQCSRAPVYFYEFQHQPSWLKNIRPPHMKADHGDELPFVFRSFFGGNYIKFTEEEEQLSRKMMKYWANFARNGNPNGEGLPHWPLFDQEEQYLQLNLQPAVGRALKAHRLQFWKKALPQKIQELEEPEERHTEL
Kind of assay: Inhibition constant against human intestinal carboxylesterase (hiCE) expressed in Sf21 cells using 3 mM o-NPA.

A short description of assay [1]: Inhibition constant against rabbit liver carboxylesterase (rCE) expressed in Sf21 cells using 3 mM o-NPA. Also noted: species or system Oryctolagus cuniculus.

Acetylcholinesterase, sequence (P22303 whole entry): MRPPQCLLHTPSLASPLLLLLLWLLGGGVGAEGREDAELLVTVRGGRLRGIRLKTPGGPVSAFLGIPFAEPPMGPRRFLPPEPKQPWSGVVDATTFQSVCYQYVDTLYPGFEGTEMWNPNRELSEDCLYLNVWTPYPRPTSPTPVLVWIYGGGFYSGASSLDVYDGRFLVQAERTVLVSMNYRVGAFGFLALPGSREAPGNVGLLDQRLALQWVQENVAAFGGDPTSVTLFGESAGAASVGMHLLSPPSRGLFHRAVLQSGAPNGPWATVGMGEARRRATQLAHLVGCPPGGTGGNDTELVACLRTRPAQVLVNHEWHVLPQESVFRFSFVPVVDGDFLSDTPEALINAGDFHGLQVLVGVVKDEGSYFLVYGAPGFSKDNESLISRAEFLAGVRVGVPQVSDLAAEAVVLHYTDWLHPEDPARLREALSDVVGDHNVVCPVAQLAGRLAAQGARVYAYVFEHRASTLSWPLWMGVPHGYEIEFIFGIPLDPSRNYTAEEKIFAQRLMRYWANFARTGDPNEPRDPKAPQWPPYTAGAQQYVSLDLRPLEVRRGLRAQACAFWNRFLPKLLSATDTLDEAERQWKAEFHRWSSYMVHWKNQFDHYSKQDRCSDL

Regarding `O=C(C(=O)c1ccccn1)c1ccccn1`, the Ki at Acetylcholinesterase was greater than 100 µM; at Liver carboxylesterase 1 it was 0.126 µM and 0.484 µM.
Consider `O=C(C(=O)c1ccco1)c1ccco1`, for which the Ki is 8 µM on Cocaine esterase; greater than 100 µM at Acetylcholinesterase; 1.17 µM and 8.48 µM at Liver carboxylesterase 1.
Take `O=C(C(=O)c1cccs1)c1cccs1`: the Ki at Cocaine esterase is 1.04 µM; at Acetylcholinesterase it was greater than 100 µM; at Liver carboxylesterase 1, 0.212 µM and 0.874 µM.
For `O=C(C(=O)c1cc(Br)cs1)c1cc(Br)cs1`, the Ki on Cocaine esterase is 0.0573 µM; at Acetylcholinesterase, greater than 100 µM.
With `O=C(C(=O)c1ccc2ccccc2c1)c1ccc2ccccc2c1`, the Ki was found to be 0.00104 µM in assay [1] and 0.255 µM at Liver carboxylesterase 1.
As for `O=C(C(=O)c1ccsc1)c1ccsc1`, the Ki at Cocaine esterase was 6.54 µM; on Acetylcholinesterase, greater than 100 µM; at Liver carboxylesterase 1, 0.365 µM and 2.41 µM.
Turning to `O=C(c1cccs1)C(O)c1cccs1` (stereo not drawn), the inhibition constant Ki on Cocaine esterase is 5.61 µM; at Acetylcholinesterase, greater than 100 µM; at Liver carboxylesterase 1, 1.66 µM and 4.54 µM.
Take `O=C(C(=O)c1ccc(Br)s1)c1ccc(Br)s1`: on Acetylcholinesterase, the Ki was greater than 100 µM.
In the case of `O=C(c1ccco1)C(O)c1ccco1` (stereo not drawn), the Ki at Cocaine esterase, on Acetylcholinesterase, at Liver carboxylesterase 1 and at Liver carboxylesterase 1 (sf21) was greater than 100 µM throughout.

(Values after ChEMBL document CHEMBL1141162, “Inhibition of carboxylesterases by benzil (diphenylethane-1,2-dione) and heterocyclic analogues is dependent upon the aromaticity of the ring and the flexibility of the dione moiety” (J Med Chem, 2005).)
